In the library only some 3.1% were active in any assay of this set; here they are far more common.
rCAG RNA binder = molecules binding r(CAG) RNA repeats; r(CAG) RNA repeat, TO-PRO-1 dye displacement fluorescence; actives 1.3% (n = 370,000); inhibition, % at 3 µM;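 active = inhibition above the plate cutoff, the mean of all test compounds on that plate plus 3 SD, cut at about 35% in these data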;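 also: 0% = DMSO alone and 100% = 100 µM mitoxantrone as full dye displacement; higher means more dye released from RNA so lower well fluorescence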
CSN deneddyl inh = inhibitors of human CSN-mediated cullin deneddylation; Purified CSN, SCF-Nedd8-OG deneddylation, fluorescence polarization; Q92905; actives 0.38% (n = 360,000); inhibition, % at 12.5 µM;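 active = pattern-corrected inhibition above about 35%, with an unprinted fluorescence ratio check between 0.5 and 1.5, limit read from the data, passing the limit was not always enough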;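 also: 0% = enzyme with substrate and 100% = substrate without enzyme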
Target sequence (Q92905 whole entry, looked up, one chain of several): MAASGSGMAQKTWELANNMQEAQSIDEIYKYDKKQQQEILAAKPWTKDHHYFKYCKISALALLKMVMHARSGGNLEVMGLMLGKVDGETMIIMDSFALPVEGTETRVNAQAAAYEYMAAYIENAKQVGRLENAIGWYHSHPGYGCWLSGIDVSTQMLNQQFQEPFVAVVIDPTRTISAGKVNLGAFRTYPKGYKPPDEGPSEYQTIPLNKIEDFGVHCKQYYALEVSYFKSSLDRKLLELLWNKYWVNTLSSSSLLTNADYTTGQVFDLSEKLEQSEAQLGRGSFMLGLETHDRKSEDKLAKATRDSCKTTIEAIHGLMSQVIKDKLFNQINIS
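Assay system: HEK293T-derived human Csn5 enzyme; quantity: 0.24 nM enzyme; medium: Tris/NaCl/DTT buffer, pH 7.5; also added: substrate SCFSkp2-Nedd8OG, 10 nM; doses: 12.5 µM compound; schedule: 90 min reaction at room temperature; signal: FP; read-out: % inhibition of substrate cleavage by Csn5; benchmarks: substrate-only high control, full reaction low control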
UHRF1 MBD2 ctr = human UHRF1 methylated DNA binding inhibitors | UHRF1 binding to methylated oligo, TR-FRET | inhibition, % at 4.4 µM | actives 0.75% (n = 370,000) | AID 687016; in the data active = inhibition above about 21%;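 also: UHRF1 SRA domain binding a hemimethylated CpG hairpin DNA probe; 0% = median of test compound wells and 100% = reference inhibitor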
LEDGF integ inh = blocks HIV-1 LEDGF/p75-dependent DNA integration. TR-FRET IN-LEDGF/p75 DNA integration, Eu/Cy5. inhibition, % at 3.7 µM. actives 0.64% (n = 370,000). AID 743269;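 active = inhibition above the screen-wide mean plus 3 SD, cut at about 13% in these data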;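 also: signal is the Cy5 over europium emission ratio at 671 and 618 nm; 0% = plate median of compound wells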
MBD2 inh = MBD2-methylated oligo binding inhibition; Q9UBB5; inhibition, % at 4.4 µM; actives 0.31% (n = 370,000); TR-FRET, MBD2 binding to methylated oligonucleotide; in the data active = inhibition above about 13%
ATG4B inh = inhibitors of human ATG4B cysteine protease. ATG4B cleavage of LC3-PLA2, NBD-HPC fluorescence, 1 h. inhibition, % at 8.33 µM. actives 0.51% (n = 340,000). AID 504462; in the data active = inhibition above about 40%
Starred values were filed as active, the others as inactive.

What do the screens show for `COc1ccc(OC)c(S(=O)(=O)N2CCCCC2C(=O)N2CCN(CCO)CC2)c1` (stereo unspecified)?
rCAG RNA binder: 9; UHRF1 MBD2 ctr: -4; LEDGF integ inh: 2; MBD2 inh: 2

Results for Cc1cc(/C=C(/C#N)c2nc3ccccc3[nH]2)c(C)n1-c1cc(C(=O)O)cc(C(=O)O)c1 ?
rCAG RNA binder: 17; CSN deneddyl inh: 21; UHRF1 MBD2 ctr: 23*; LEDGF integ inh: 13; MBD2 inh: 1; ATG4B inh: 26

What do the screens show for `Cc1cc(CNC(=O)c2cccc3c2C(=O)c2ccc(-c4ccc(F)cc4OCc4ccccc4)cc2S3(=O)=O)c(C(F)(F)F)o1`?
rCAG RNA binder: 43*; CSN deneddyl inh: 5; UHRF1 MBD2 ctr: -2; LEDGF integ inh: 3; MBD2 inh: -3; ATG4B inh: 5

How did COc1cccc(C(=O)Nc2ccccc2-c2ccccc2)c1 do in these assays?
rCAG RNA binder: -1; CSN deneddyl inh: 0; UHRF1 MBD2 ctr: 22*; LEDGF integ inh: 7; MBD2 inh: 8; ATG4B inh: 0

Results for Cc1cccc(N(C(=O)c2snc(C(N)=O)c2N)C(C(=O)NC2CCCC2)c2ccc(C)o2)c1 (stereo unspecified) ?
rCAG RNA binder: 4; CSN deneddyl inh: 1; UHRF1 MBD2 ctr: 70*; LEDGF integ inh: -2; MBD2 inh: 2; ATG4B inh: -4

Results for Cc1ccc(S(=O)(=O)N2CCOCC2)cc1C(=O)Nc1cc(S(=O)(=O)N2CCCCC2)ccc1O ?
rCAG RNA binder: 31; CSN deneddyl inh: 0; UHRF1 MBD2 ctr: -3; LEDGF integ inh: 1; MBD2 inh: -6; ATG4B inh: -5

Results for O=C(OC12CCCN(C1)/C(=C/c1cccc(Cl)c1)C2)c1ccc(F)cc1 (stereo unspecified) ?
rCAG RNA binder: 2; UHRF1 MBD2 ctr: 3; LEDGF integ inh: 3; MBD2 inh: 1

How did CCCCCN1CCCCC(NC(=O)c2ccc(F)c(F)c2)C1=O (stereo unspecified) do in these assays?
rCAG RNA binder: -2; UHRF1 MBD2 ctr: -1; LEDGF integ inh: -1; MBD2 inh: 1

What do the screens show for `NC(=O)[C@@H]1CCCCNc2c(I)cc([N+](=O)[O-])cc2C(=O)N[C@@H](CCC(=O)O)C(=O)N[C@@H](CO)C(=O)N1`?
rCAG RNA binder: 46*; CSN deneddyl inh: 16; UHRF1 MBD2 ctr: 1; LEDGF integ inh: 0; MBD2 inh: 13; ATG4B inh: 5

How did COc1ccc(O)c(/C=N/NC(=S)Nc2cccc(S(=O)(=O)N(C)C)c2)c1 do in these assays?
rCAG RNA binder: 22; CSN deneddyl inh: -3; UHRF1 MBD2 ctr: -12; LEDGF integ inh: -7; MBD2 inh: -1; ATG4B inh: -18

Results for CCOC(=O)[C@@]12CN(C(=O)OC(C)(C)C)CC=C1N(Cc1ccc(OC)cc1)C(=O)[C@H]2CC(=O)NCc1ccc(C)o1 ?
rCAG RNA binder: 6; UHRF1 MBD2 ctr: 0; LEDGF integ inh: -2; MBD2 inh: 0

What do the screens show for `Cc1ccc(S(=O)(=O)N2CCC(c3nc4ccccc4o3)CC2)s1`?
rCAG RNA binder: 6; UHRF1 MBD2 ctr: 2; LEDGF integ inh: 1; MBD2 inh: -1

How did CCOC(=O)Cn1cc(CN2CCS(=O)(=O)N(Cc3ccc(F)cc3)C(C(=O)OC)C2)nn1 (stereo unspecified) do in these assays?
rCAG RNA binder: 4; UHRF1 MBD2 ctr: 17; LEDGF integ inh: -2; MBD2 inh: 13

Results for COc1ccc(S(=O)(=O)Nc2cccc(S(=O)(=O)N(C)C)c2)cc1[N+](=O)[O-] ?
rCAG RNA binder: 12; CSN deneddyl inh: 2; UHRF1 MBD2 ctr: 23*; LEDGF integ inh: 0; MBD2 inh: 8; ATG4B inh: -1

What do the screens show for `CN1CCN(c2ccc3c(c2)Oc2ccccc2CN(Cc2cn(Cc4ccc(F)cc4)nn2)S3(=O)=O)CC1`?
rCAG RNA binder: 1; UHRF1 MBD2 ctr: 0; LEDGF integ inh: 1; MBD2 inh: 0

How did CCCN1CCc2c(sc(NC(=S)NC(=O)c3ccccc3)c2C#N)C1 do in these assays?
rCAG RNA binder: 16; CSN deneddyl inh: -98; UHRF1 MBD2 ctr: 17; LEDGF integ inh: -3; MBD2 inh: 15*; ATG4B inh: -3

How did CCOC(=O)c1sc2nc(C)nc(NCCc3ccccn3)c2c1C do in these assays?
rCAG RNA binder: 0; CSN deneddyl inh: -2; UHRF1 MBD2 ctr: 69*; LEDGF integ inh: 3; MBD2 inh: -6; ATG4B inh: -5

How did O=C(O)CC1c2ccccc2CCN1S(=O)(=O)c1cccs1 (stereo unspecified) do in these assays?
rCAG RNA binder: 1; CSN deneddyl inh: -2; UHRF1 MBD2 ctr: 24*; LEDGF integ inh: -4; MBD2 inh: 8; ATG4B inh: 6
